Reference: ChEMBL document CHEMBL1250448, “Inhibitor hijacking of Akt activation” (Nat Chem Biol, 2009)

How the values were obtained:
[1] = biological target: Serine/threonine-protein kinase PAK 2 (Homo sapiens) (UniProt Q13177); assay: Inhibition of PAK2 at 1 uM in presence of 10 uM ATP by Select Screen kinase assay relative to untreated control
Summary of the method: (§1)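 Commercial SelectScreen profiling panel of 220 purified kinases. Each kinase was tested at a single inhibitor concentration of 1 μM, and activity was expressed as percent inhibition.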

[2] = test system: Fibroblast growth factor receptor 3 (Homo sapiens), P22607 [K650E]; assay: Inhibition of FGFR3 K650E mutant at 1 uM in presence of 10 uM ATP by Select Screen kinase assay relative to untreated control
Fibroblast growth factor receptor 3 (Homo sapiens), P22607 [K650E], sequence (P22607 whole entry K650E): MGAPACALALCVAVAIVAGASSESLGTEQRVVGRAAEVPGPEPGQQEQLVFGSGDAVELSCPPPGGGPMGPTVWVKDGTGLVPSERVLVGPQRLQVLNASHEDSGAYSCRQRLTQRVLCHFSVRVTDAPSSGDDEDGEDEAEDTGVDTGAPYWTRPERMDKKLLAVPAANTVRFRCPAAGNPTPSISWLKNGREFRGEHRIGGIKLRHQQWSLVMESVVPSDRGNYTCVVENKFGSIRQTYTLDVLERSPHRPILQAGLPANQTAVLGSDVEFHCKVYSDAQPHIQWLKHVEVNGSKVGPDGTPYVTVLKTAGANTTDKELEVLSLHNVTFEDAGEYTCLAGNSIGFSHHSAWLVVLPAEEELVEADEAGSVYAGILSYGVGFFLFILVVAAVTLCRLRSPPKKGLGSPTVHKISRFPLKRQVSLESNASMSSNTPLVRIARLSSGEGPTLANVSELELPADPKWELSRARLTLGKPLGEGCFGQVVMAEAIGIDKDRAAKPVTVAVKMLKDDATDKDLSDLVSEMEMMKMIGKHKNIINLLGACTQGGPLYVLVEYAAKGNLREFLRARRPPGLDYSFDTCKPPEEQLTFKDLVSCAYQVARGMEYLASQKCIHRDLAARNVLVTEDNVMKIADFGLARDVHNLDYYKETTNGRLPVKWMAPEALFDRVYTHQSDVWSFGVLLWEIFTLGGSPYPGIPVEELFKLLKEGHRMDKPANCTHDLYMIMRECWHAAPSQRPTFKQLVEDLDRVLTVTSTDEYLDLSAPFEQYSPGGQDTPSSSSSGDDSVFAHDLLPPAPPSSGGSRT
Summary of the method: (§2)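 Single-concentration profiling at 1 μM against a panel of 220 purified kinases, run as an outsourced SelectScreen kinase profiling service. Activity is expressed as percent inhibition.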

[3] = biological target: Homeodomain-interacting protein kinase 1 (Homo sapiens) (UniProt Q86Z02); assay: Inhibition of HIPK1 at 1 uM in presence of 10 uM ATP by Select Screen kinase assay relative to untreated control; summary of the method: as §2
Homeodomain-interacting protein kinase 1 (Homo sapiens), sequence (Q86Z02 whole entry, looked up): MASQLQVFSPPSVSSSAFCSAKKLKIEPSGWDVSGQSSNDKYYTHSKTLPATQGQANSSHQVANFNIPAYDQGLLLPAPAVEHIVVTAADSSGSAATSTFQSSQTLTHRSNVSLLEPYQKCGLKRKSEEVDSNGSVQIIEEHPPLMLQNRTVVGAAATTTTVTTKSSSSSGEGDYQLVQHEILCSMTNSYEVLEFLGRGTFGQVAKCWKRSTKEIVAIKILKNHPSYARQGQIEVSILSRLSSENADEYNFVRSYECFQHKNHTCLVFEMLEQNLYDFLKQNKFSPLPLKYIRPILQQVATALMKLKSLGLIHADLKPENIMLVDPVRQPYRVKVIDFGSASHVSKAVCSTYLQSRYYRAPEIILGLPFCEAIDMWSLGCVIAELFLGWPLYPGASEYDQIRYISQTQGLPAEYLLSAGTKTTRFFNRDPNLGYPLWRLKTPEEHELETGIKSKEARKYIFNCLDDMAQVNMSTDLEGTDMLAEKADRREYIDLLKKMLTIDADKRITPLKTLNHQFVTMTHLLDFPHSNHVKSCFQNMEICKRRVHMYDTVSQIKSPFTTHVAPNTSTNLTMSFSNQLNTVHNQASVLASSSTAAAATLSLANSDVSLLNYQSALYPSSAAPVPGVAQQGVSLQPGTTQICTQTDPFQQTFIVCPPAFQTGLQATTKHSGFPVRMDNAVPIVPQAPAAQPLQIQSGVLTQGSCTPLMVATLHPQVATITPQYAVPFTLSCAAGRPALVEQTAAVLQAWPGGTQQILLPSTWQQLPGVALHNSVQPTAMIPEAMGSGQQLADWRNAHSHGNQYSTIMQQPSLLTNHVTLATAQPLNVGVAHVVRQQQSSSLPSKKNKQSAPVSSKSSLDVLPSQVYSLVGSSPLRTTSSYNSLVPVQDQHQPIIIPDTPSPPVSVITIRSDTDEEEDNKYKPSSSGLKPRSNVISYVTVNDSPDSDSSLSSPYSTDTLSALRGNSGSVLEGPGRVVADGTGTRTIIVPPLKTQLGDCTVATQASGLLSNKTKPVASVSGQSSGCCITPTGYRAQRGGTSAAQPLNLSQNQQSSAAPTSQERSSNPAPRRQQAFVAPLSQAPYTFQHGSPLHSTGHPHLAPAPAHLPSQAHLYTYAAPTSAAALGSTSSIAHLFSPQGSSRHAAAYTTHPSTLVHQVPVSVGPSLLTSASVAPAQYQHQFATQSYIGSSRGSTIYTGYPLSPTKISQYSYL

[4] = biological target: Myosin light chain kinase 2, skeletal/cardiac muscle (Homo sapiens) (UniProt Q9H1R3); assay: Inhibition of MYLK2 at 1 uM in presence of 100 uM ATP by Select Screen kinase assay relative to untreated control; summary of the method: as §2
[5] = test system: Serine/threonine-protein kinase B-raf (Homo sapiens), P15056 [V600E]; assay: Inhibition of BRAF V599E mutant at 1 uM in presence of 100 uM ATP by Select Screen kinase assay relative to untreated control
Summary of the method: (§3)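 Single-point screen at 1 μM against a panel of 220 purified kinases, run by Invitrogen staff as a SelectScreen profiling service. Read-out is percent inhibition of kinase activity.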

[6] = biological target: Proto-oncogene tyrosine-protein kinase Src (Homo sapiens) (UniProt P12931); assay: Inhibition of SRC at 1 uM in presence of 10 uM ATP by Select Screen kinase assay relative to untreated control; summary of the method: as §1
Proto-oncogene tyrosine-protein kinase Src (Homo sapiens), sequence (P12931 2-536 limits assumed): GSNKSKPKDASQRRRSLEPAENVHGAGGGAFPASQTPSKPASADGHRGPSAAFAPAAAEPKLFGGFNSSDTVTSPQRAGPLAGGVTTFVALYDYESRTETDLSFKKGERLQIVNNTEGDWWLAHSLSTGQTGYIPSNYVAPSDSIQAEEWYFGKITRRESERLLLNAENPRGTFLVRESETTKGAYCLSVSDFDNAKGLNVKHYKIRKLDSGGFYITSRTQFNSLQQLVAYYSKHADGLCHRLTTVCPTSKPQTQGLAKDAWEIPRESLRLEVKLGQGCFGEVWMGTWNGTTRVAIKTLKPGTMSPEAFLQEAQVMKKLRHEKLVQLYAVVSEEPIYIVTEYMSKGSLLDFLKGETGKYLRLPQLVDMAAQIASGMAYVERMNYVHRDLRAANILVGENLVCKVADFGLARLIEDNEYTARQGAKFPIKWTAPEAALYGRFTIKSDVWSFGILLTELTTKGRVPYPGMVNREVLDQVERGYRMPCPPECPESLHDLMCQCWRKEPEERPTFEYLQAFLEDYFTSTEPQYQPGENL

[7] = biological target: T1, Serine/threonine-protein kinase Sgk3 (Homo sapiens) (UniProt Q96BR1); assay: Inhibition of SGKL at 1 uM in presence of 10 uM ATP by Select Screen kinase assay relative to untreated control; summary of the method: as §1
T1 sequence (whole entry): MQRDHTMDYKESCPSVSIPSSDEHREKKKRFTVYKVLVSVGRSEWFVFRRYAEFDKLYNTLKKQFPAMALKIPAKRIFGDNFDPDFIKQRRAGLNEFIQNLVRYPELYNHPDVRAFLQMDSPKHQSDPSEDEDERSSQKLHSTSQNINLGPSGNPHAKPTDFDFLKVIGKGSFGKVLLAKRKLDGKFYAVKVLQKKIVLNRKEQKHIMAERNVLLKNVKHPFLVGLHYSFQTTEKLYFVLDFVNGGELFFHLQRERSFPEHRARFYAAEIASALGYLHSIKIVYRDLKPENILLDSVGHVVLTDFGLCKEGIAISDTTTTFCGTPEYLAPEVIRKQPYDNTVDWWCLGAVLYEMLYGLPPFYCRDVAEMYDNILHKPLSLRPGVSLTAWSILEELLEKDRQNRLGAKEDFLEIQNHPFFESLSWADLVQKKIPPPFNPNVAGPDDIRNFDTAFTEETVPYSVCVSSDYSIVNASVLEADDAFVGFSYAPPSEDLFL

[8] = biological target: Serine/threonine-protein kinase PLK1 (Homo sapiens) (UniProt P53350); assay: Inhibition of PLK1 at 1 uM in presence of 10 uM ATP by Select Screen kinase assay relative to untreated control; summary of the method: as §1
Serine/threonine-protein kinase PLK1 (Homo sapiens), sequence (P53350 whole entry): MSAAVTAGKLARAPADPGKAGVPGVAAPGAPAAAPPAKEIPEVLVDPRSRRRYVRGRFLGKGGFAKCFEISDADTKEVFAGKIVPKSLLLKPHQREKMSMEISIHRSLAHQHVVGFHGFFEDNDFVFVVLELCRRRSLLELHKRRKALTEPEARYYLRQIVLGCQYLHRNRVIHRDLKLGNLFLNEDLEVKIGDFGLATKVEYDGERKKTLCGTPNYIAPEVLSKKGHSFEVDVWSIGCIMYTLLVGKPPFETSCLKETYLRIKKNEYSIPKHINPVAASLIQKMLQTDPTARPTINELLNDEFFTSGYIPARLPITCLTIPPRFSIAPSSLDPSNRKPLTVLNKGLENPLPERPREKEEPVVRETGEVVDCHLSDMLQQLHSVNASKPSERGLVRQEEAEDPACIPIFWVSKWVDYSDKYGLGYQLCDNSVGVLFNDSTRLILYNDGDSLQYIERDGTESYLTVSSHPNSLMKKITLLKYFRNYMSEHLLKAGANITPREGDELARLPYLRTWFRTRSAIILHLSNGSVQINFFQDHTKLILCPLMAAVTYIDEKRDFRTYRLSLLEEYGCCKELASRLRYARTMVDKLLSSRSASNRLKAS

[9] = biological target: Protein kinase C beta type (Homo sapiens) (UniProt P05771); assay: Inhibition of PRKCB2 at 1 uM in presence of 10 uM ATP by Select Screen kinase assay relative to untreated control; summary of the method: as §1
Protein kinase C beta type (Homo sapiens), sequence (P05771 2-671 limits assumed): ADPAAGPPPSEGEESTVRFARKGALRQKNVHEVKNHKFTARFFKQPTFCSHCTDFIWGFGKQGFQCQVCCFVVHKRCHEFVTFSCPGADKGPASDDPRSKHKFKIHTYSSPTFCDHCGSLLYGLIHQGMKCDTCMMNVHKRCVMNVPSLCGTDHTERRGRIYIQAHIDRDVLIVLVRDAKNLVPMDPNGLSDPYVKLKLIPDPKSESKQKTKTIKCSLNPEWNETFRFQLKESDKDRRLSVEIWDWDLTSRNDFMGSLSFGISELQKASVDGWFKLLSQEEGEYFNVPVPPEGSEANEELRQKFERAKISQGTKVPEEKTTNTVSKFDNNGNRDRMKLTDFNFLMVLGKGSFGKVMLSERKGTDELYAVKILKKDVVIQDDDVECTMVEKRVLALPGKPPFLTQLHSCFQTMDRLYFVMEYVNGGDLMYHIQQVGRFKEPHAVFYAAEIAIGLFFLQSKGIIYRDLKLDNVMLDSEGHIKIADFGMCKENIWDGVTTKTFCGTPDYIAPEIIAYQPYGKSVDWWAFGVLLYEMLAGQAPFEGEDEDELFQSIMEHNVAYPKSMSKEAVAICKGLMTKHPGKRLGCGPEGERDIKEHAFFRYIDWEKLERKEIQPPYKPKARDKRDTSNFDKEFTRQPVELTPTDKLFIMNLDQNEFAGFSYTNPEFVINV

[10] = biological target: Serine/threonine-protein kinase PLK3 (Homo sapiens) (UniProt Q9H4B4); assay: Inhibition of PLK3 at 1 uM in presence of 10 uM ATP by Select Screen kinase assay relative to untreated control; summary of the method: as §1
[11] = biological target: Receptor tyrosine-protein kinase erbB-2 (Homo sapiens) (UniProt P04626); assay: Inhibition of ERBB2 at 1 uM in presence of 10 uM ATP by Select Screen kinase assay relative to untreated control; summary of the method: as §3
[12] = biological target: Tyrosine-protein kinase Fer (Homo sapiens) (UniProt P16591); assay: Inhibition of FER at 1 uM in presence of 10 uM ATP by Select Screen kinase assay relative to untreated control; summary of the method: as §3
[13] = biological target: Dual specificity mitogen-activated protein kinase kinase 2 (Homo sapiens) (UniProt P36507); assay: Inhibition of MAP2K2 at 1 uM in presence of 100 uM ATP by Select Screen kinase assay relative to untreated control; summary of the method: as §2
Dual specificity mitogen-activated protein kinase kinase 2 (Homo sapiens), sequence (P36507 whole entry): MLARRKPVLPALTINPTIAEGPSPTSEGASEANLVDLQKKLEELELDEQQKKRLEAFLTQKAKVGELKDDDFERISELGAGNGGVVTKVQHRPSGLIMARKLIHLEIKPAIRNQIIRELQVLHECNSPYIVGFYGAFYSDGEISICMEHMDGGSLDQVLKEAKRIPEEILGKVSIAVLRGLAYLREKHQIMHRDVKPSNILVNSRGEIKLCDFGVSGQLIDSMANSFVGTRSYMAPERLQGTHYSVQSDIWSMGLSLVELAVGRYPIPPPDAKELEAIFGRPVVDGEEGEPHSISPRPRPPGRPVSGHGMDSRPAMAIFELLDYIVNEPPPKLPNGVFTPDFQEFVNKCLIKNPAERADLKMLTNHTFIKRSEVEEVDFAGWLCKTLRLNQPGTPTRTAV

[14] = biological target: Fibroblast growth factor receptor 3 (Homo sapiens) (UniProt P22607); assay: Inhibition of FGFR3 at 1 uM in presence of 10 uM ATP by Select Screen kinase assay relative to untreated control; summary of the method: as §2
[15] = biological target: Serine/threonine-protein kinase Nek7 (Homo sapiens) (UniProt Q8TDX7); assay: Inhibition of NEK7 at 1 uM in presence of 100 uM ATP by Select Screen kinase assay relative to untreated control; summary of the method: as §1
Serine/threonine-protein kinase Nek7 (Homo sapiens), sequence (Q8TDX7 whole entry, looked up): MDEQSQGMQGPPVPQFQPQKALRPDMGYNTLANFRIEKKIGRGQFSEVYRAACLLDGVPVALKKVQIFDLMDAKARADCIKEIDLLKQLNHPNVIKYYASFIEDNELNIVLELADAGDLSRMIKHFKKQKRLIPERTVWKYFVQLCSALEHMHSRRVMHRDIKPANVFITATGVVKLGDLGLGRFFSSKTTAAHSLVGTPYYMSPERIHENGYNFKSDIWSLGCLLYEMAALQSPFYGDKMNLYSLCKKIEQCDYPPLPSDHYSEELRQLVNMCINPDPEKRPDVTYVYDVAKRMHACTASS

[16] = biological target: Macrophage-stimulating protein receptor (Homo sapiens) (UniProt Q04912); assay: Inhibition of MST1R at 1 uM in presence of 10 uM ATP by Select Screen kinase assay relative to untreated control; summary of the method: as §2

Serine/threonine-protein kinase PAK 2 (Homo sapiens), sequence (Q13177 whole entry): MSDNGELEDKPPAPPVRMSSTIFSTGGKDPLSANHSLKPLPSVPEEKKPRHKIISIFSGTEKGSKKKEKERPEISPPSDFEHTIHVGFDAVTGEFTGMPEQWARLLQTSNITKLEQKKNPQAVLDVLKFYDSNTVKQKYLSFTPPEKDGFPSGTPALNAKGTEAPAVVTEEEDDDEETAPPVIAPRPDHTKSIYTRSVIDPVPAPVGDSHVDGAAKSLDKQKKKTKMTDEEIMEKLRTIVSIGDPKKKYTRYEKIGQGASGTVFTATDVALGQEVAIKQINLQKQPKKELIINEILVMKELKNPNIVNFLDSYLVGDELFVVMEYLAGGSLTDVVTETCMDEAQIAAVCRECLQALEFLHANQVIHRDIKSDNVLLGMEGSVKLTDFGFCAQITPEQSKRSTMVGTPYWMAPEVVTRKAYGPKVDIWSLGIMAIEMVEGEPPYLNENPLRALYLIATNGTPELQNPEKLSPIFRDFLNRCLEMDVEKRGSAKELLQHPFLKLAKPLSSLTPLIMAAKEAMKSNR

| inhibition [1] | inhibition [2] | inhibition [3] | inhibition [4] | inhibition [5] | inhibition [6] | inhibition [7] | inhibition [8] | inhibition [9] | inhibition [10] | inhibition [11] | inhibition [12] | inhibition [13] | inhibition [14] | inhibition [15] | inhibition [16] | Structure (SMILES) |
| --- | --- | --- | --- | --- | --- | --- | --- | --- | --- | --- | --- | --- | --- | --- | --- | --- |
| 5% | 38% | 18% | 25% | 52% | 27% | 12% | 14% | 35% | 51% | 10% | 38% | 69% | 43% | 9% | 17% | O=C(NCCCNc1nc(Nc2cccc(NC(=O)N3CCCC3)c2)ncc1I)c1cccs1 |
| 9% | 12% | 34% | 12% | 9% | 10% | 17% | 12% | 32% | 27% | 8% | 28% | 21% | 23% | 13% | -4% | COc1ccccc1N1CCN(c2ncnc3[nH]nc(Br)c23)CC1 |

| Structure (SMILES) | inhibition [1] | inhibition [2] | inhibition [3] | inhibition [4] | inhibition [5] | inhibition [6] | inhibition [7] | inhibition [8] | inhibition [9] | inhibition [10] | inhibition [11] | inhibition [12] | inhibition [13] | inhibition [14] | inhibition [15] | inhibition [16] |
| --- | --- | --- | --- | --- | --- | --- | --- | --- | --- | --- | --- | --- | --- | --- | --- | --- |
| Cc1n[nH]c2ccc(-c3cncc(OC[C@@H](N)Cc4c[nH]c5ccccc45)c3)cc12 | 55% | 8% | 68% | 22% | 45% | 11% | 78% | 1% | 68% | 7% | -6% | 14% | 42% | -1% | 1% | 10% |
